Only a selection was taken, and hits are over-represented in it overall.
A1 apoptosis 2: compounds inhibiting A1, read as caspase activation. MEF A1-2A-BIM cells, caspase-Glo luminescence, 3 h; percent of clofoctol response, DMSO zero. caspase activation, % (no concentration beside the values). 24,000 tested, under 10 active; in the data active means caspase activation above about 5.9%; inconclusive means no clear call, values can overlap the other calls; inactive means below about 2.2%
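system = A1-2A-BIM-expressing MEF cells | quantity = 2500 MEF cells/well | dosing = 50 nL compound per well, pinned | schedule = overnight cell settling, then 3 h compound exposure, 37 °C | signal = luminescence from DEVD-luciferin Caspase-Glo reagent, 1:1 in 50 mM HEPES, 1 h RT | read-out = Caspase-3/7 activation, seen as rise in luminescence signal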
T cruzi intra: inhibitors of intracellular Trypanosoma cruzi; AID 651903; activity score (inhibition), % at 5.01 µM; intracellular Trypanosoma cruzi in host cells, plate reader; 4.9% of 22,000 active; in the data active means activity score above about 55%; inconclusive means no clear call, values can overlap the other calls;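 further: parasites and compound incubated about four days before reading; 0% = median of neutral control wells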
INS-1E ATP HTS: rescue of cytokine-induced death in INS-1E beta cells. INS-1E cytokine-induced death, ATP luminescence, 48 h; normalised: neutral wells 0, positive control 100. protection from cytokine-induced ATP loss, % at 10 µM. 0.1% of 20,000 active. AID 488910;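 active means mean replicate protection from cytokine-induced ATP loss at least 50% and at least 75% of replicates each reaching 50%; inconclusive means meets only one of the two criteria, mean or replicate share; inactive means fails both the mean and replicate share criteria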
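Assay system – rat INS-1E insulinoma cell line · Quantity – 8000 cells per well · Buffer or medium – RPMI without phenol red, 5% FBS · Schedule – 48 h co-treatment, 10 min post-lysis read · Technique – luminescent ATP assay (CellTiter-Glo)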
* hit, by the source's call; ? = inconclusive; . = no result shown.

SMILES	A1 apoptosis 2	T cruzi intra	INS-1E ATP HTS
C[C@@H]1CN([C@@H](C)CO)C(=O)Cc2cc(NC(=O)Nc3cccc4ccccc34)ccc2O[C@H]1CN(C)CC1CC1	1	.	.
C[C@@H]1CN([C@H](C)CO)C(=O)c2cccc(NC(=O)Nc3ccc(C(F)(F)F)cc3)c2O[C@H]1CN(C)Cc1ccc(C(F)(F)F)cc1	0	37	10
O=C(CCCCCC(=O)Nc1ccccc1O)N/N=C/c1cccc(C(=O)O)c1	1	-4	-15
Cc1ccc(S(=O)(=O)Nc2ccc3c(c2)C(=O)N([C@H](C)CO)C[C@H](C)[C@@H](CN(C)Cc2ccc(Cl)c(Cl)c2)O3)cc1	.	9	-7
C[C@H](CO)N1C[C@H](C)[C@H](CN(C)Cc2cccc(C(F)(F)F)c2)Oc2ncc(-c3cccc(C(F)(F)F)c3)cc2C1=O	0	89*	.
COC(=O)CCCCCCC(=O)N/N=C/c1ccc(OC)cc1	0	-2	13
C[C@@H]1CCCCO[C@H](CN(C)C(=O)Nc2ccc(C(F)(F)F)cc2)[C@@H](C)CN([C@H](C)CO)C(=O)c2cc(NS(=O)(=O)c3cccs3)ccc2O1	.	.	0
COCCOC(=O)N1C(=O)[C@@]2(c3ccccc31)[C@H](C(N)=O)[C@H]1C(=O)O[C@H](c3ccccc3)[C@H](c3ccccc3)N1[C@@H]2c1ccc(OCCO)cc1	-1	.	.
C[C@H]1CN([C@@H](C)CO)C(=O)c2cc(NS(=O)(=O)c3ccccc3)ccc2O[C@H]1CN(C)Cc1ccc(C(F)(F)F)cc1	.	62*	.
COC(=O)CCCCCCC(=O)N/N=C/c1cccc(O)c1O	1	41	-17
COC(=O)CCCCCCC(=O)N/N=C/c1ccc(CO)o1	0	3	2
C[C@H](CO)N1C[C@H](C)[C@H](CN(C)C(=O)NC2CCCCC2)Oc2ncc(-c3ccc(F)cc3)cc2C1=O	.	-8	.
C[C@@H]1CN([C@H](C)CO)C(=O)Cc2cc(NC(=O)c3ccncc3)ccc2O[C@H]1CN(C)Cc1ccc(C(=O)Nc2ccccc2N)cc1	0	20	-22
O=C(CCCCCCC(=O)Nc1ccccc1O)N/N=C/c1cc(O)ccc1O	.	0	6
COc1ccc(/C=N/NC(=O)CCCCCC(=O)NO)cc1O	-1	.	.
C[C@H]1CN([C@@H](C)CO)C(=O)c2cccc(NC(=O)c3ccncc3)c2O[C@@H]1CN(C)Cc1ccc(Oc2ccccc2)cc1	-1	78*	-14
C[C@@H]1CN([C@@H](C)CO)C(=O)c2cc(NC(=O)Nc3ccccc3)ccc2O[C@@H](C)CCCCO[C@@H]1CN(C)Cc1ccc(C(F)(F)F)cc1	-1	.	.
C[C@@H]1CN([C@@H](C)CO)C(=O)c2cccc(NC(=O)Nc3ccc4c(c3)OCO4)c2O[C@H]1CN(C)Cc1ccc(Oc2ccccc2)cc1	-1	70*	-49
Cc1ccc(S(=O)(=O)Nc2ccc3c(c2)C(=O)N([C@@H](C)CO)C[C@@H](C)[C@H](CN(C)C(=O)Nc2ccc(C(F)(F)F)cc2)OCCCC[C@@H](C)O3)cc1	0	.	.
O=C(O)CCCCCC(=O)N/N=C/c1ccoc1	0	-8	-3
C=CCOC(=O)[C@H]1[C@@H]2C(=O)O[C@@H](c3ccccc3)[C@@H](c3ccccc3)N2[C@@H](c2ccc(OCCOC(=O)[C@@H]3C[C@@H]4C(=O)NCC(=O)N4[C@@H]3c3ccc(O)cc3)cc2)[C@]12C(=O)Nc1ccccc12	1	.	.
C[C@H]1CN([C@@H](C)CO)C(=O)Cc2cc(NC(=O)Cc3ccccc3)ccc2O[C@@H]1CN(C)Cc1ccc(Oc2ccccc2)cc1	.	63*	-30
C[C@@H]1CN([C@@H](C)CO)C(=O)c2cccc(NC(=O)Nc3ccc(C(F)(F)F)cc3)c2O[C@H]1CN(C)C(=O)NC1CCCCC1	-1	-9	-7
CCOc1cccc(/C=N/NC(=O)c2cccc(C(=O)NO)c2)c1OCC	-4	-13	3
CC(C)(C)OC(=O)NC1(/C=N/NC(=O)CCCCCC(=O)NO)CCCC1	0	.	.
SMILES	A1 apoptosis 2	T cruzi intra	INS-1E ATP HTS
C[C@@H]1CN([C@@H](C)CO)C(=O)Cc2cc(NC(=O)Nc3ccc(F)cc3)ccc2O[C@H]1CN(C)Cc1ccc(C(F)(F)F)cc1	-1	.	.
C[C@@H]1CN([C@H](C)CO)C(=O)Cc2cc(NC(=O)Nc3cccc4ccccc34)ccc2O[C@H]1CN(C)Cc1ccc(Oc2ccccc2)cc1	.	57*	-10
C[C@@H]1CCCCO[C@H](CN(C)Cc2ccccc2)[C@H](C)CN([C@@H](C)CO)C(=O)c2cc(NC(=O)Nc3ccc(C(F)(F)F)cc3)ccc2O1	-1	.	.
O=C(O)CCCCCCC(=O)N/N=C/c1cccnc1	0	-12	11
COc1ccc(S(=O)(=O)Nc2ccc3c(c2)CC(=O)N([C@@H](C)CO)C[C@H](C)[C@H](CN(C)Cc2ccc(Cl)c(Cl)c2)O3)cc1	.	73*	-21
C[C@H](CO)N1C[C@H](C)[C@H](CN(C)Cc2cccc(C(F)(F)F)c2)Oc2ncc(-c3cccc(F)c3)cc2C1=O	0	65*	.
O=C(N/N=C/c1ccc(-c2cccc(Cl)c2)o1)c1ccccc1O	-1	-18	-17
CN(C)c1ccc(/C=N/NC(=O)CCCCCCC(=O)Nc2ccccc2O)cc1	-1	10	-3
COc1ccc(S(=O)(=O)N(C)C[C@@H]2Oc3ncc(-c4cccc(C(F)(F)F)c4)cc3C(=O)N([C@H](C)CO)C[C@@H]2C)cc1	-1	46	.
C[C@@H]1CN([C@@H](C)CO)C(=O)c2cc(N(C)C)ccc2O[C@H]1CN(C)Cc1ccc(C(=O)Nc2ccccc2N)cc1	.	35	3
C[C@H]1CN([C@@H](C)CO)C(=O)Cc2cc(NC(=O)Nc3ccc(C(F)(F)F)cc3)ccc2O[C@@H]1CN(C)Cc1ccc(C(F)(F)F)cc1	0	69*	-81
C[C@H](CO)N1C[C@H](C)[C@@H](CN(C)S(=O)(=O)c2ccc(F)cc2)Oc2c(NC(=O)Nc3ccc(C(F)(F)F)cc3)cccc2C1=O	2	57*	-33
COC(=O)CCCCCCC(=O)N/N=C/C1=CCCCC1	0	0	-1
O=C(O)CCCCCC(=O)N/N=C/C1CCCCC1	1	-15	1
COc1ccc(S(=O)(=O)Nc2ccc3c(c2)CC(=O)N([C@H](C)CO)C[C@@H](C)[C@H](CN(C)S(=O)(=O)c2ccc(Cl)cc2)O3)cc1	.	-8	-1
C[C@@H]1CN([C@@H](C)CO)C(=O)c2cc(NC(=O)Nc3ccc(C(F)(F)F)cc3)ccc2O[C@@H]1CN(C)CC1CCCCC1	1	70*	-60
C[C@H]1CN([C@@H](C)CO)C(=O)Cc2cc(NC(=O)C3CCCCC3)ccc2O[C@@H]1CN(C)Cc1ccc2c(c1)OCO2	.	66*	-11
C[C@H](CO)N1C[C@H](C)[C@H](CN(C)C(=O)NC2CCCC2)Oc2ncc(-c3cc4ccccc4o3)cc2C1=O	-1	32	.
CC(/C=C/C(=O)NO)=C\c1ccccc1OCc1cn(C[C@@H]2CCCN2S(=O)(=O)c2ccc(C)cc2)nn1	1	.	.
C[C@@H]1CN([C@@H](C)CO)C(=O)c2cccc(NC(=O)Nc3ccccc3)c2O[C@H]1CN(C)S(=O)(=O)c1ccc(Cl)cc1	.	-5	37
O=C(NO)c1ccc(C(=O)N/N=C/c2cc(O)ccc2[N+](=O)[O-])cc1	0	-4	8

Screening data (PubChem)
